Measured values taken from ChEMBL document CHEMBL4825665, “Effective degradation of EGFRL858R+T790M mutant proteins by CRBN-based PROTACs through both proteosome and autophagy/lysosome degradation systems” (Eur J Med Chem, 2021).
Activity calls are given as the source filed them. No cut-off for these calls is given here.

Columns and labels:
PC-9 = experiment: Antiproliferative activity against human PC-9 cells assessed as inhibition of cell growth measured after 72 hrs by CCK-8 assay; type: functional, cell-based; conditions: PC-9, 72 h
Procedure, shortened: (§1)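 Cells seeded at 3000 cells/well in 96-well plates and treated with graded compound concentrations one day later for 72 h. CCK-8 was added for 1–4 h and absorbance read at 450 nm. Lung cancer lines were kept in RPMI 1640 with 10% fetal calf serum at 37 °C and 5% CO₂.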

[1] = Antiproliferative activity against human PB1 cells assessed as inhibition of cell growth measured after 72 hrs by CCK-8 assay; type: functional, cell-based; conditions: PB1, 72 h; procedure, shortened: as §1
A549 = experiment: Antiproliferative activity against human A549 cells assessed as inhibition of cell growth measured after 72 hrs by CCK-8 assay; type: functional, cell-based; conditions: A549, 72 h; procedure, shortened: as §1
HEK-293T = experiment: Cytotoxicity against human HEK293T cells assessed as inhibition of cell growth measured after 72 hrs by CCK-8 assay; type: cell-based; procedure, shortened: as §1
[2] = target: T1, Protein cereblon/Epidermal growth factor receptor (Homo sapiens, UniProt P00533+Q96SW2); experiment: Protac activity at CRBN/EGFR in human PC-9 cells assessed as induction of EGFR degradation by Western blot assay; type: cell-based
[3] = target: T1, Protein cereblon/Epidermal growth factor receptor; experiment: Protac activity at CRBN/EGFR in human PB1 cells assessed as induction of EGFR degradation by Western blot assay; type: cell-based
[4] = target: T1, Protein cereblon/Epidermal growth factor receptor; experiment: Protac activity at CRBN/EGFR in human NCI-H1975 cells assessed as induction of EGFR degradation by Western blot assay; type: cell-based
[5] = target: T1, Protein cereblon/Epidermal growth factor receptor; experiment: Protac activity at CRBN/EGFR in human A549 cells assessed as induction of EGFR degradation by Western blot assay; type: cell-based
[6] = tested on: Protein cereblon/Epidermal growth factor receptor (Homo sapiens), P00533+Q96SW2 [UNDEFINED MUTATION]; experiment: Protac activity at CRBN/EGFR exon 19 deletion mutant in human PC-9 cells assessed as induction of EGFR degradation at >10 nM measured after 48 hrs by Western blot assay; type: cell-based; conditions: dose nM >10, time 48.0 hrs
Procedure, shortened: (§2)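 Cells seeded at 1-3X10^5/well and treated one day later with compounds at the concentrations and times given. Lysed in RIPA buffer with protease inhibitors. 15 µg protein run on 8% SDS-PAGE, transferred to nitrocellulose, probed for EGFR or phospho-EGFR, ECL detection. Lung lines kept in RPMI 1640 with 10% fetal calf serum, 37 °C, 5% CO2. DC50 is an estimated value. Repeated more than 3 times.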

[7] = tested on: Protein cereblon/Epidermal growth factor receptor (Homo sapiens), P00533+Q96SW2 [UNDEFINED MUTATION]; experiment: Protac activity at CRBN/EGFR exon19 deletion/T790M mutant in human PC-9 cells transfected with BRCA1 assessed as induction of EGFR degradation at 1 to 1000 nM measured after 16 hrs by Western blot assay; type: cell-based; conditions: dose 1-1000 nM; procedure, shortened: as §2
[8] = tested on: Protein cereblon/Epidermal growth factor receptor (Homo sapiens), P00533+Q96SW2 [UNDEFINED MUTATION]; experiment: Protac activity at CRBN/EGFR exon19 deletion/T790M mutant in human PC-9 cells transfected with BRCA1 assessed as induction of EGFR degradation at 1 to 1000 nM measured after 48 hrs by Western blot assay; type: cell-based; conditions: dose 1-1000 nM; procedure, shortened: as §2
[9] = tested on: Epidermal growth factor receptor (Homo sapiens), P00533 [L858R,T790M]; experiment: Inhibition of EGFR L858R/T790M mutant phosphorylation in human NCI-H1975 cells at 1 to 100 nM measured after 16 hrs by Western blot assay; type: cell-based; conditions: dose 1-100 nM; procedure, shortened: as §2
[10] = tested on: Protein cereblon/Epidermal growth factor receptor (Homo sapiens), P00533+Q96SW2 [L858R,T790M]; experiment: Protac activity at CRBN/EGFR L858R/T790M mutant in human NCI-H1975 cells assessed as induction of EGFR degradation at 300 nM pretreated for 24 hrs followed by compound washout and subsequent addition of fresh medium by Western blot assay relative to control; type: cell-based
Procedure, shortened: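 H1975 cells were treated with 300 nM PROTAC for 24 h. Medium was removed, cells were washed 3 times with PBS, and fresh RPMI 1640 with 10% fetal calf serum was added. Cells were harvested at time points up to 72 h after drug removal, and total EGFR was measured by Western blot.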

NCI-H1975 [11] = experiment: Cell cycle arrest in human NCI-H1975 cells expressing EGFR L858R/T790M mutant assessed as increase of cell population in G0/G1 phase at […] measured after 48 hrs by RNaseA/propidium iodide staining based flow cytometry; type: functional; conditions: dose lower 0.03 nM
Procedure, shortened: (§3)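 H1975 cells (1 × 10⁵/well, 6-well plates) treated one day after seeding at the indicated concentrations for 48 h. Washed in cold PBS, fixed in cold ethanol at −20 °C for over 24 h, then stained with PI/RNase for 30 min at 37 °C in the dark. Phase distribution measured by flow cytometry.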

NCI-H1975 [12] = experiment: Cell cycle arrest in human NCI-H1975 cells expressing EGFR L858R/T790M mutant assessed as decrease of cell population in S phase at […] measured after 48 hrs by RNaseA/propidium iodide staining based flow cytometry; type: functional; conditions: dose lower 0.03 nM; procedure, shortened: as §3
NCI-H1975 [13] = experiment: Induction of apoptosis in human NCI-H1975 cells expressing EGFR L858R/T790M mutant assessed as decrease in number of viable cells measured after 72 hrs by Annexin-V/FITC staining based flow cytometry method; type: functional, cell-based
Procedure, shortened: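 H1975 cells (8 × 10⁴/well, 12-well plates) treated one day after seeding at graded concentrations for 72 h. Collected, stained with Annexin V-FITC, and apoptosis measured by flow cytometry.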

NCI-H1975 [14] = experiment: Antimigratory activity in human NCI-H1975 cells expressing EGFR L858R/T790M mutant at 500 nM measured after 24 hrs by wound healing assay; type: functional, cell-based
Procedure, shortened: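 H1975 cells seeded in 24-well plates, scratched at confluence with a pipette tip 24 h later and washed three times with PBS. Then incubated with degrader at 300 or 500 nM. Six photos per well taken at set time points, and the uncovered wound area quantified.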

[15] = tested on: Protein cereblon/Epidermal growth factor receptor (Homo sapiens), P00533+Q96SW2 [L858R,T790M]; experiment: Protac activity at CRBN/EGFR L858R/T790M mutant in human NCI-H1975 cells assessed as induction of EGFR degradation at 0.3 uM pre-incubated for 2 hrs in the presence of Bafilomycin A1 and measured after 16 hrs by Western blot assay; type: cell-based; conditions: time 18.0 hrs
[16] = tested on: Protein cereblon/Epidermal growth factor receptor (Homo sapiens), P00533+Q96SW2 [L858R,T790M]; experiment: Protac activity at CRBN/EGFR L858R/T790M mutant in human NCI-H1975 cells assessed as increase in ratio of LC3B2 to LC3B1 under serum starvation condition at 0.3 uM measured after 16 hrs by Western blot assay; type: cell-based
Procedure, shortened: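 H1975 cells in RPMI 1640 with 10% serum. Autophagy was read by Western blot as the LC3B II/LC3B I ratio. Serum-free medium and rapamycin served as autophagy-inducing positive controls, and rapamycin was also combined with degrader. Where pretreatment applied, compounds were added for 2 h before a 16 h PROTAC treatment.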

[17] = tested on: Protein cereblon/Epidermal growth factor receptor (Homo sapiens), P00533+Q96SW2 [L858R,T790M]; experiment: Protac activity at CRBN/EGFR L858R/T790M mutant in human NCI-H1975 cells assessed as induction of EGFR degradation at 30 to 500 nM by Western blot assay; type: cell-based; conditions: dose 30-500 nM, time 16-48 hrs, TDE = time-dependent effect
[18] = tested on: Protein cereblon/Epidermal growth factor receptor (Homo sapiens), P00533+Q96SW2 [L858R,T790M]; experiment: Protac activity at CRBN/EGFR L858R/T790M mutant in human NCI-H1975 cells assessed as increase in cell doubling time at 100 to 300 nM measured after 4 days by […] staining based fluorescence assay; conditions: dose 100-300 nM, time 4.0 day

## C=CC(=O)Nc1cc2c(Nc3ccc(F)c(Cl)c3)ncnc2cc1OCCCN1CCN(C(=O)CCCCCNc2cccc3c2C(=O)N(C2CCC(=O)NC2=O)C3=O)CC1 (configuration not stated)
PC-9
  IC50: 2.6 nM
[1]
  IC50: 45 nM
A549
  IC50: > 10000 nM
HEK-293T
  IC50: > 10000 nM
[2]
  DC50: 100 nM
[3]
  DC50: Not Active
[4]
  DC50: 30 nM
[5]
  DC50: Not Active
[6]
  Activity: Dose-Dependent Effect
[7]
  Activity: inactive
[8]
  Activity: inactive
[9]
  Activity: Active
[10]
  Activity: Active
NCI-H1975 [11]
  Activity: Active
NCI-H1975 [12]
  Activity: Active
NCI-H1975 [13]
  Activity: Dose-Dependent Effect
NCI-H1975 [14]
  Activity: Active
[15]
  Activity: inactive
[16]
  Activity: Active
[17]
  Activity: Tde
[18]
  Activity: Active

## C=CC(=O)Nc1cc2c(Nc3ccc(F)c(Cl)c3)ncnc2cc1OCCCN1CCN(C(=O)CCCCCCNc2cccc3c2C(=O)N(C2CCC(=O)NC2=O)C3=O)CC1 (configuration not stated)
PC-9
  IC50: 3.94 nM
[1]
  IC50: 89.5 nM
A549
  IC50: > 10000 nM
HEK-293T
  IC50: > 10000 nM
[2]
  DC50: 30 nM
[3]
  DC50: Not Active
[4]
  DC50: < 30 nM
[5]
  DC50: Not Active
[6]
  Activity: Dose-Dependent Effect
[7]
  Activity: inactive
[8]
  Activity: inactive
[9]
  Activity: Active
[10]
  Activity: Active
NCI-H1975 [11]
  Activity: Active
NCI-H1975 [12]
  Activity: Active
NCI-H1975 [13]
  Activity: Dose-Dependent Effect
NCI-H1975 [14]
  Activity: Active
[15]
  Activity: inactive
[16]
  Activity: Active
[17]
  Activity: Tde
[18]
  Activity: Active
